Experimental findings from ChEMBL document CHEMBL4017520, “Discovery, Structure-Activity Relationship, and Antiparkinsonian Effect of a Potent and Brain-Penetrant Chemical Series of Positive Allosteric Modulators of Metabotropic Glutamate Receptor 4” (J Med Chem, 2017) are described below.

Active and inactive are the calls of the source. The rule behind the calls is not given here.

The species named for series [1] is Rattus norvegicus. The experiment in a line: Protection against 6-OHDA induced parkinsonian motor deficit in Sprague-Dawley rat after 28 days post surgery. The format is functional.
The subject of series [2] is Rattus norvegicus. The experiment in a line: Toxicity in 6-OHDA induced parkinsonian motor deficit Sprague-Dawley rat model assessed as induction of dyskinesia at 20 mg/kg, ip. To be noted: in vivo. The format is organism-based.
Series [3] deals with Rattus norvegicus. The experiment in a line: Toxicity in 6-OHDA induced parkinsonian motor deficit Sprague-Dawley rat model assessed as induction of overacting rearing behavior at 20 mg/kg, ip. The format is organism-based. To be noted: in vivo.
Series [4] deals with T1, Metabotropic glutamate receptor 4 (Homo sapiens, UniProt Q14833). The experiment in a line: Positive allosteric modulation of recombinant human mGlu4 receptor expressed in HEK293 cells co-expressing Gi/Gq assessed as increase in glutamate-induced calcium flux preincubated for 10 mins followed by glutamate addition measured for 3 mins by Fluo4-AM dye based fluorescence assay. The note with it: read-out: EC50. The format is functional, cell-based.

Series [5] concerns the target T1, Metabotropic glutamate receptor 4. The experiment in a line: Positive allosteric modulation of recombinant human mGlu4 receptor expressed in HEK293 cells co-expressing chimeric G protein assessed as increase in EC20 glutamate-induced […]. The format is functional, cell-based. In general terms: Cyclic AMP is a second messenger, typically raised through Gs and lowered through Gi signalling.

Series [6] concerns the target Metabotropic glutamate receptor 4 (Rattus norvegicus, UniProt P31423). The experiment in a line: Positive allosteric modulation of rat mGlu4 receptor expressed in HEK293 cells co-expressing Gi/Gq assessed as increase in glutamate-induced calcium flux preincubated for 10 mins followed by glutamate addition measured for 3 mins by Fluo4-AM dye based fluorescence assay. The format is functional, cell-based. For orientation: A change in cytosolic calcium serves as a functional read-out for many receptors and channels.

The species named for series [7] is Homo sapiens. The experiment in a line: Selectivity ratio of compound effect for positive allosteric modulation of recombinant human mGlu4 receptor to compound effect for activity at human mGlu6 receptor.
The species named for series [8] is Rattus norvegicus. Nature of the series: Activity at AMPA glutamate receptor in rat cerebral cortex at 10 uM. The essentials:
(§1)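 Inhibition of orthosteric ligand binding to NMDA, AMPA and kainate receptors on rat cerebral cortex membranes, tested up to 10 μM.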

For series [9], the species on record is Rattus norvegicus. Nature of the series: Activity at NMDA glutamate receptor in rat cerebral cortex at 10 uM. Summed up: as §1
The species entered for series [10] is Rattus norvegicus. The experiment in a line: Activity at kainate glutamate receptor in rat cerebral cortex at 10 uM. The essentials: as §1
The nature of series [11]: Activity at COMT (unknown origin) up to 10 uM. The format is ADME. To be noted: human.
The target in series [12] is Amine oxidase [flavin-containing] A (Homo sapiens, UniProt P21397). Nature of the series: Activity at MAO-A (unknown origin) up to 10 uM. The format is ADME.
Series [13] has as its target Amine oxidase [flavin-containing] B (Homo sapiens, UniProt P27338). The experiment in a line: Activity at MAO-B (unknown origin) up to 10 uM. The format is ADME.
Series [14] can be described thus: Cmax in Sprague-Dawley rat at 1 mg/kg, iv administered as single dose by LC-MS/MS analysis. The format is ADME, organism-based. The note with it: in vivo. Set-up: dose 1 mg/kg, route intravenous.
Series [15] in a line: Half life in Sprague-Dawley rat at 1 mg/kg, iv administered as single dose by LC-MS/MS analysis. The format is ADME, organism-based. The note with it: in vivo. Summed up: (§2)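 Single iv dose, 1 mg/kg in rat or 2 mg/kg in mouse; plasma PK parameters derived; brain/plasma ratio taken at 1 h postdose (rat) or 30 min postdose (mouse). Mean of 3 rats; 2 mice for mouse Cmax and brain/plasma.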

Series [16] can be described thus: AUC (0 to infinity) in Sprague-Dawley rat at 1 mg/kg, iv administered as single dose by LC-MS/MS analysis. The arrangement: dose 1 mg/kg, route intravenous, time infinity. The format is ADME, organism-based. The note with it: in vivo.
Series [17] in a line: Plasma clearance in Sprague-Dawley rat at 1 mg/kg, iv administered as single dose by LC-MS/MS analysis. The format is ADME, organism-based. The essentials:
as §2

A short description of series [18]: Volume of distribution in Sprague-Dawley rat at 1 mg/kg, iv administered as single dose by LC-MS/MS analysis. The format is ADME, organism-based. The note with it: in vivo. Summed up: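 Single intravenous dose: rats 1 mg/kg, mice 2 mg/kg. Plasma concentration–time data yielded Cmax, t1/2, AUC0−∞, plasma clearance and volume of distribution. Values are mean ±SEM of 3 animals.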

Series [19] is described as follows: Ratio of drug level in Sprague-Dawley rat brain to plasma at 1 mg/kg, iv after 1 hr post dose administered as single dose by LC-MS/MS analysis. The format is ADME, organism-based. The note with it: read-out: BPR. The essentials: as §2
The nature of series [20]: Cmax in Sprague-Dawley rat plasma at 10 mg/kg, po administered as single dose by LC-MS/MS analysis. The format is ADME, organism-based. The arrangement: dose 10 mg/kg, route oral. The essentials:
(§3)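 Rats given a single oral dose of 10 mg/kg. The first plasma sample was taken at 15 min, and sampling continued to 24 h postdose. Brain was sampled at 30 min. Values are the mean (±SEM) of 3 rats.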

Series [21] is described as follows: Tmax in Sprague-Dawley rat plasma at 10 mg/kg, po administered as single dose by LC-MS/MS analysis. The format is ADME, organism-based. The essentials: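 Single-dose plasma PK after ip (10 or 30 mg/kg) or oral (10 mg/kg) dosing in rats, and oral 10 mg/kg dosing in mice. […] Values are mean ±SEM of 3 rats or 2 mice.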
Series [22] in a line: AUC (0 to infinity) in Sprague-Dawley rat plasma at 10 mg/kg, po administered as single dose by LC-MS/MS analysis. The format is ADME, organism-based. The arrangement: dose 10 mg/kg, time infinity, route oral. The essentials: as §3
A short description of series [23]: Drug uptake in Sprague-Dawley rat brain at 10 mg/kg, po after 30 mins post dose administered as single dose by LC-MS/MS analysis. The format is ADME, organism-based. To be noted: read-out: Drug uptake. The essentials: as §3
Another series concerns Brain. The experiment in a line: AUC (0 to infinity) in Sprague-Dawley rat brain at 10 mg/kg, po administered as single dose by LC-MS/MS analysis. The format is ADME, organism-based. The arrangement: dose 10 mg/kg, time infinity, route oral. To be noted: in vivo. Summed up:
(§4)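 Rats given a single oral dose of 10 mg/kg. Brain concentrations were measured at 30, 60 and 90 min postdose, and brain AUC0–inf was determined. Values are the mean of three rats. Lower limit of quantification was 1 ng/mL.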

Series [24] is filed under the species Homo sapiens. Nature of the series: Selectivity ratio of compound effect for positive allosteric modulation of recombinant human mGlu4 receptor to compound effect for agonist activity at human mGlu8 receptor.
For series [25], the species on record is Homo sapiens. The experiment in a line: Selectivity ratio of compound effect for positive allosteric modulation of recombinant human mGlu4 receptor to compound effect for agonist activity at human mGlu7 receptor.
In series [26] the target is T1, Metabotropic glutamate receptor 4. Nature of the series: Positive allosteric modulation of recombinant human mGlu4 receptor expressed in HEK293 cells co-expressing chimeric G protein assessed as increase in glutamate-induced calcium flux after 10 mins by Fluo4-AM dye based fluorescence assay. The format is functional, cell-based.
Series [27] shares this target. The experiment in a line: Positive allosteric modulation of recombinant human mGlu4 receptor expressed in HEK293 cells co-expressing chimeric Gi/Gq assessed as increase in EC20 glutamate-induced calcium flux at 15 uM preincubated for 10 mins followed by glutamate addition measured for 3 mins by Fluo4-AM dye based fluorescence assay relative to control. The format is functional, cell-based.

Series [28] can be described thus: Drug uptake in Sprague-Dawley rat brain at 10 mg/kg, po after 90 mins post dose administered as single dose by LC-MS/MS analysis. To be noted: read-out: Drug uptake. The format is ADME, organism-based. Summed up:
as §4

Series [29] in a line: Drug uptake in Sprague-Dawley rat brain at 10 mg/kg, po after 60 mins post dose administered as single dose by LC-MS/MS analysis. The format is ADME, organism-based. To be noted: read-out: Drug uptake. The essentials:
as §4

A short description of series [30]: Ratio of AUC (0 to infinity) in Sprague-Dawley rat brain to plasma at 10 mg/kg, po administered as single dose by LC-MS/MS analysis. The format is ADME, organism-based. To be noted: read-out: Ratio AUC.
A short description of series [31]: Ratio of drug level in Sprague-Dawley rat brain to plasma at 25 mg/kg, po administered as single dose by LC-MS/MS analysis. The format is ADME, organism-based. The note with it: read-out: BPR. The essentials: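 Sprague−Dawley rats dosed orally at 25 mg/kg in water; plasma and brain concentrations followed over time to derive brain/plasma ratio.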
The target of series [32] is T1, Metabotropic glutamate receptor 4. The experiment in a line: Positive allosteric modulation of recombinant human mGlu4 receptor expressed in HEK293 cells co-expressing chimeric Gi/Gq protein assessed as fold shift of glutamate potency at 3 uM after 10 mins by Fluo4-AM dye based fluorescence assay relative to control.

T1 sequence (Q14833 whole entry): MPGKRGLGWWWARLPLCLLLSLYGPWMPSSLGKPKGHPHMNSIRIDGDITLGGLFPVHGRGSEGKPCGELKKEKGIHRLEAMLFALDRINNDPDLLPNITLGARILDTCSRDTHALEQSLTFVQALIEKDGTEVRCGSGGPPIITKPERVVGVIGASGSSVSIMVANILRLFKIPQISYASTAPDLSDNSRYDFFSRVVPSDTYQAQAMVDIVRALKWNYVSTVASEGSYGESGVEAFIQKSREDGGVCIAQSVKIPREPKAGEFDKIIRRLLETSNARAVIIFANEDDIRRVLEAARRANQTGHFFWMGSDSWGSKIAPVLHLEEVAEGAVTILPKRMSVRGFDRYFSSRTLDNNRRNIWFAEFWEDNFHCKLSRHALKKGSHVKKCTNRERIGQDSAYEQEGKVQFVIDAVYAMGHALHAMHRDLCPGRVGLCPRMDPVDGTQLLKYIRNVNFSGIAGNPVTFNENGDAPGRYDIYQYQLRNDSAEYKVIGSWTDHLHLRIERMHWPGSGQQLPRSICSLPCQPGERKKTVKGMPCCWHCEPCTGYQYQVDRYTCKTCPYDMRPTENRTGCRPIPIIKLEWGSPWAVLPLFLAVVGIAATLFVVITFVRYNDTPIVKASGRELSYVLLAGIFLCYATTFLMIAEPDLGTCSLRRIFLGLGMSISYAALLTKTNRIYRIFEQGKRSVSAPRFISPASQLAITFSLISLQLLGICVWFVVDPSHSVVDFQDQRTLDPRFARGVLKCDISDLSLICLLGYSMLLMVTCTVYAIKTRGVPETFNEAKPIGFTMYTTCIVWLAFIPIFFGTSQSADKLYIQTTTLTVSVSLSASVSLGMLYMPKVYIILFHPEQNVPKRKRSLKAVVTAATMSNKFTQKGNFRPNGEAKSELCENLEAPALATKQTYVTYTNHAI
Chain of Metabotropic glutamate receptor 4 (Rattus norvegicus, UniProt P31423) (P31423 whole entry): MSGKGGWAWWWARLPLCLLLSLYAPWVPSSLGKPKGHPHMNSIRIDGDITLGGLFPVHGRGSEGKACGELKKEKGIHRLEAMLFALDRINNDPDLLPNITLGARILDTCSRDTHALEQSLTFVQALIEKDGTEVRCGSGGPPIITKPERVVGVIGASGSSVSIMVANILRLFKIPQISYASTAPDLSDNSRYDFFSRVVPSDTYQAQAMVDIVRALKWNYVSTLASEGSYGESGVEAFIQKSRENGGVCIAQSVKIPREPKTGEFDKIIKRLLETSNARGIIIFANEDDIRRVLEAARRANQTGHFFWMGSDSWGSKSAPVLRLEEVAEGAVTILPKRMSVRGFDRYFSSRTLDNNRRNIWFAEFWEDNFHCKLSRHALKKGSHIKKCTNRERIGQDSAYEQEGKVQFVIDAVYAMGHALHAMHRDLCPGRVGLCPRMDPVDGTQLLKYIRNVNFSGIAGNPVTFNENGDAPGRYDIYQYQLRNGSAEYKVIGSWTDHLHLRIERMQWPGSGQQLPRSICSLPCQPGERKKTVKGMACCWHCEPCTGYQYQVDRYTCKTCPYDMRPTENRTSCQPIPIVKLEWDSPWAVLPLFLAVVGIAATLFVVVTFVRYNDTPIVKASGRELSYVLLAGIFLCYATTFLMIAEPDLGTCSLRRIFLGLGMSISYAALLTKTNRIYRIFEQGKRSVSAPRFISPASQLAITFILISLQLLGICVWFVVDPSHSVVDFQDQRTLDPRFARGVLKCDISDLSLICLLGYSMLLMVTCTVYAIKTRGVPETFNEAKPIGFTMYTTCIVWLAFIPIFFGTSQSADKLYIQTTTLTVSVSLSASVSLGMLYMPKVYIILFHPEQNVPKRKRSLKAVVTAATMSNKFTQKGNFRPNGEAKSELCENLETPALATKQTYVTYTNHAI
Chain of Amine oxidase [flavin-containing] A (P21397 whole entry): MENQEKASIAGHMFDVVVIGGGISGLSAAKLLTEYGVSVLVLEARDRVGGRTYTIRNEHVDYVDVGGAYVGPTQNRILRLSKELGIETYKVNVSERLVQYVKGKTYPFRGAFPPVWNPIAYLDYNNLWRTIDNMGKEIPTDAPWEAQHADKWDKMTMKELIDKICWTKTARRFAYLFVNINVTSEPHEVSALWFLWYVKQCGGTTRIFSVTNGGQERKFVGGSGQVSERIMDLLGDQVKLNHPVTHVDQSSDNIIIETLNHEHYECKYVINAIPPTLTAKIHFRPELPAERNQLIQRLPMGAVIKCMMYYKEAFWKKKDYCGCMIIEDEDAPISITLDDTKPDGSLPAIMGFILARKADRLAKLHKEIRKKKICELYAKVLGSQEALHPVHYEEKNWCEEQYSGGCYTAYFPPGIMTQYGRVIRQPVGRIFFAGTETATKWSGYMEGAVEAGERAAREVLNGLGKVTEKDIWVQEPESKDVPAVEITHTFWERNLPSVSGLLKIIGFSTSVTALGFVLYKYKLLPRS
Chain of Amine oxidase [flavin-containing] B (P27338 whole entry): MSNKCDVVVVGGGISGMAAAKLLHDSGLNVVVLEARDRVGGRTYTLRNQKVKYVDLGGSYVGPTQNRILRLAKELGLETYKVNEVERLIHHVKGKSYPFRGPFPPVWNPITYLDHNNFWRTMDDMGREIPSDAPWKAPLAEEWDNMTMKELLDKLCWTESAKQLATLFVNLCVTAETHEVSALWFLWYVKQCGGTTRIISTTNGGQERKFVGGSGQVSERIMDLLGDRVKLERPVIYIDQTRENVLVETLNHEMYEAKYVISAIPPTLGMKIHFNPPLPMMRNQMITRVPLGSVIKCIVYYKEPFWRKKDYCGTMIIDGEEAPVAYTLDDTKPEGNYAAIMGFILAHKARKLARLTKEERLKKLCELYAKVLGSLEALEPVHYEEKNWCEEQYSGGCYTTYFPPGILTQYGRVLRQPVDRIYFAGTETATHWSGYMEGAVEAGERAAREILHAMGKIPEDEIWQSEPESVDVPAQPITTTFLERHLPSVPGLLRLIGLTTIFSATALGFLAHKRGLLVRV

As for `N[C@@H](Cc1ccc(O)c(O)c1)C(=O)O` [LEVODOPA], the Activity entry is “Dose-dependent effect” in the series listed under Rattus norvegicus [1], “Non-Toxic” in the series on Rattus norvegicus [2] and “Toxic” in the series on Rattus norvegicus [3].
As usually defined, the EC50 is the concentration that produces a half-maximal response. By Emax is commonly meant the greatest response seen or fitted, relative to the assay's reference. The term Cmax denotes the peak of the concentration-time curve. One may read the half-life as the time in which the quantity being followed falls by half. High values mean slow loss, low ones fast loss. As usually defined, the AUC(0-inf) is the area under the concentration-time curve extrapolated to infinity. Lower therefore signals low exposure. As usually defined, the clearance is the volume of plasma or blood freed of the substance per unit of time. Lower therefore signals inefficient removal. Broadly, the Vd is a proportionality between amount in the body and measured concentration, not a real space. The low end stands for confinement near the circulation, the high end for extensive tissue distribution. As a reminder, the Tmax is the time from dosing to the highest level. With `O/N=c1\cc(-c2cc3sccc3cn2)oc2ccc(CCCN3CCOCC3)cc12` [FOLIGLURAX], the concentration for a half-maximal effect (EC50) turned out to be 0.079 µM in series [4], 0.047 µM in [6] and 0.079 µM in series [26]. The maximum response (Emax) in series [5] came out at 70%; in series [27], 32%. Further, the Selectivity ratio in the series filed under Homo sapiens [7] is 15; in the series filed under Homo sapiens [24], 50; in the series listed under Homo sapiens [25], 110. Moreover, the outcome in the series filed under Rattus norvegicus [8], in the series listed under Rattus norvegicus [9] and in the series listed under Rattus norvegicus [10] was inactive. For the same molecule, the Activity entry in [11], in series [12] and in series [13] was “Not Active” throughout. The Cmax is 325 ng/mL in series [14] and 94 ng/mL in [20]. This molecule gave a half-life in series [15] of 0.9 h. In addition, the AUC(0-inf) in series [16] turned out to be 163 ng·h/mL; in series [22], 432 ng·h/mL. In addition, the clearance in series [17] was determined as 104 mL/min/kg. This molecule registered a volume of distribution (Vd) in series [18] of 8.02 L/kg. In series [19], the Kp at 1 h was found to be 8.4. Besides, in series [21], the Tmax is 1.17 h. The concentration at 0.5 h in [23] worked out at 458 ng/g. This molecule displayed an AUC with Brain of 2713 ng·h/g. In [28], the concentration at 1.5 h was determined as 818 ng/g. Further, in [29], the concentration at 1 h is 785 ng/g. Moreover, the Kp in [30] was 6.6; in series [31], not above 13.5. Moreover, the fold change (FC) in [32] worked out at 10.
